According to ChEMBL document CHEMBL1133778, “3,5-Disubstituted-4-hydroxyphenyls linked to 3-hydroxy-2-methyl-4(1H)-pyridinone: potent inhibitors of lipid peroxidation and cell toxicity” (J Med Chem, 2000):

Experiments:
Rattus norvegicus [1] = species: Rattus norvegicus; experiment: Relative efficacy gives an indication of the percent of viable cells (Rat cerebellar granule cells) at the maximal efficacious concentration of 46.7 uM; format: functional
Outline: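 Rat cerebellar granule cells exposed to 30 µM iodoacetate for 30 min in physiological salt solution, which was then replaced with maintenance medium containing test compound. Viability was read 24 h later. Relative efficacy is the percent of viable cells at the maximal efficacious concentration.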

Rattus norvegicus [2] = species: Rattus norvegicus; experiment: Ability to protect cerebellar granule cells (CGC) from iodoacetate (IAA)-induced toxicity; format: functional, cell-based
Rattus norvegicus [3] = species: Rattus norvegicus; experiment: Compound was tested for 50% Inhibition of lipid peroxidation in rat brain homogenate; format: functional
Rattus norvegicus [4] = species: Rattus norvegicus; experiment: Relative efficacy gives an indication of the percent of viable cells (Rat cerebellar granule cells) at the maximal efficacious concentration of 0.3 uM; format: functional
Rattus norvegicus [5] = species: Rattus norvegicus; experiment: Relative efficacy gives an indication of the percent of viable cells (Rat cerebellar granule cells) at the maximal efficacious concentration of 26.8 uM; format: functional
Rattus norvegicus [6] = species: Rattus norvegicus; experiment: Relative efficacy gives an indication of the percent of viable cells (Rat cerebellar granule cells) at the maximal efficacious concentration of 5.0 uM; format: functional
Rattus norvegicus [7] = species: Rattus norvegicus; experiment: Relative efficacy gives an indication of the percent of viable cells (Rat cerebellar granule cells) at the maximal efficacious concentration of 33.3 uM; format: functional
Rattus norvegicus [8] = species: Rattus norvegicus; experiment: Relative efficacy gives an indication of the percent of viable cells (Rat cerebellar granule cells) at the maximal efficacious concentration of 0.6 uM; format: functional
Rattus norvegicus [9] = species: Rattus norvegicus; experiment: Relative efficacy gives an indication of the percent of viable cells (Rat cerebellar granule cells) at the maximal efficacious concentration of 0.4 uM; format: functional
Rattus norvegicus [10] = species: Rattus norvegicus; experiment: Relative efficacy gives an indication of the percent of viable cells (Rat cerebellar granule cells) at the maximal efficacious concentration of 77.8 uM; format: functional
Rattus norvegicus [11] = species: Rattus norvegicus; experiment: Relative efficacy gives an indication of the percent of viable cells (Rat cerebellar granule cells) at the maximal efficacious concentration of 6 uM; format: functional

| Compound | EC50 (Rattus norvegicus [2]) [µM] | IC50 (Rattus norvegicus [3]) [µM] | further results |
| --- | --- | --- | --- |
| Cc1c(O)c(=O)ccn1C [DEFERIPRONE] | 46.7 | 3.9 | Relative efficacy (Rattus norvegicus [1]): 1 |
| Cc1c(O)c(=O)ccn1CCc1cc(C(C)(C)C)c(O)c(C(C)(C)C)c1 | 0.3 | 0.3 | Relative efficacy (Rattus norvegicus [4]): 0.9 |
| COc1cc(CCCn2ccc(=O)c(O)c2C)cc(OC)c1O | 26.8 | 2 | Relative efficacy (Rattus norvegicus [5]): 0.8 |
| CCNCc1cc(C(C)(C)C)c(O)c(C(C)(C)C)c1 | 5 | 14.8 | Relative efficacy (Rattus norvegicus [6]): 0.9 |
| COc1cc(CCn2ccc(=O)c(O)c2C)cc(OC)c1O | 33.3 | 3.3 | Relative efficacy (Rattus norvegicus [7]): 0.9 |
| Cc1c(O)c(=O)ccn1CCCCc1cc(C(C)(C)C)c(O)c(C(C)(C)C)c1 | 0.6 | 2.9 | Relative efficacy (Rattus norvegicus [8]): 0.7 |
| Cc1c(O)c(=O)ccn1CCSc1cc(C(C)(C)C)c(O)c(C(C)(C)C)c1 | 0.4 | 0.4 | Relative efficacy (Rattus norvegicus [9]): 0.6 |
| Cc1c(O)c(=O)ccn1CCCc1cc(C(C)(C)C)c(O)c(C(C)(C)C)c1 | 0.3 | 1 | Relative efficacy (Rattus norvegicus [4]): 0.8 |
| Cc1c(C)c2c(c(C)c1O)CCC(C)(C(=O)O)O2 (stereo not given) [TROLOX] | 77.8 | 28.7 | Relative efficacy (Rattus norvegicus [10]): 0.9 |
| Cc1cc(C(C)(C)C)c(O)c(C(C)(C)C)c1 [BUTYLATED HYDROXYTOLUENE] | 6 | 5.9 | Relative efficacy (Rattus norvegicus [11]): 0.9 |
